Hits are enriched below; roughly 2.9% of the tested compounds scored in any of these assays.
TRPC4 PAM: positive allosteric modulators of TRPC4, primary screen, cell-based, mouse TRPC4beta, HEK293 mu-opioid, Fluo-4 calcium; Short transient receptor potential channel 4 (Mus musculus), Q9QUQ5; DAMGO EC20, Fluo-4 Ca2+ flux; active compounds read high; B-score at 10 µM; 310,000 compounds, 0.42% hits; AID 2227, 2009;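 active = B-score of calcium response area above 5 SD of library B-scores, with initial fluorescence ratio within 5 SD of library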;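 note: B-score of integrated fluorescence ratio over time as area under calcium response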
TRPC4 inh: inhibitors of mouse TRPC4 channel, primary screen, Fluo4 calcium, HEK293 TRPC4beta/mu-opioid cells; Short transient receptor potential channel 4 (Mus musculus), Q9QUQ5; DAMGO-evoked Fluo4 calcium flux; active compounds read low; B-score at 10 µM; 300,000 compounds, 0.39% hits;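 active = B-score over 3 SD under the library average, no early fluorescence shift, positive overall ratio signal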
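Material: HEK293 cells with stable TRPC4beta plus mu-opioid receptor expression / Probe or stimulus: DAMGO in two steps, submaximal then maximal / Compound: single concentration per test compound / Technique: kinetic Fluo4 fluorescence imaging of calcium influx / Read-out: per-well B score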
TRPC6 activator: mouse TRPC6 channel activators, primary screen, cell-based, HEK293, membrane potential dye; Short transient receptor potential channel 6 (Mus musculus), Q61143; HEK293-TRPC6 membrane potential dye fluorescence; active compounds read high; B-score at 10 µM; 310,000 compounds, 0.13% hits; AID 2550, 2010;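 active = B-score of the integrated fluorescence ratio above library mean plus 3 SD, and starting fluorescence ratio within library mean plus 5 SD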;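 note: higher score means more depolarization so channel activation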
Kir21 inh: inhibitors of mouse Kir2.1 inward-rectifier potassium channel; 310,000 compounds, 0.85% hits; B-score at 10 µM; AID 1672, 2009; Inward rectifier potassium channel 2 (Mus musculus), P35561; HEK293-Kir2.1, FluxOR thallium flux fluorescence; active compounds read low;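 active = fluorescence ratio B-score at or below minus 3 SD of library scores, with starting-brightness B-score within 2 SD, cut at about -4.2 in these data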;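 note: channel flux triggered by added potassium and thallium sulfate stimulus; B-score of peak minus minimum fluorescence over baseline after thallium stimulus; more negative B-score means stronger Kir2.1 block with less thallium influx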
Target sequence (P35561 whole entry, looked up): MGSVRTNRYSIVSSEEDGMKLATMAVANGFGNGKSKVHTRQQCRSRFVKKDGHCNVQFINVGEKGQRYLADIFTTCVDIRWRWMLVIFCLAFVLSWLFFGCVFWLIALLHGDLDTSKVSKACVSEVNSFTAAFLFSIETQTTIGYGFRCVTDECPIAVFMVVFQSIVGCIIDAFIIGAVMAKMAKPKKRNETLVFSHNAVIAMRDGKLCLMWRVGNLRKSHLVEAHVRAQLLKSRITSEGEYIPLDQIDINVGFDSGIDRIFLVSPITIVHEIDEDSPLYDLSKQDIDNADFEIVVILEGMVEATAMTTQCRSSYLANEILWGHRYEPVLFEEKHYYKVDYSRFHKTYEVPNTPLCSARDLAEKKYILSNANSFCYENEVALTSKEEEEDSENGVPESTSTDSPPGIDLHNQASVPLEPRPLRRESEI
TRPC4 agonist: activators of mouse TRPC4 channel, primary screen, Fluo4 calcium, HEK293 TRPC4beta/mu-opioid cells; Short transient receptor potential channel 4 (Mus musculus), Q9QUQ5; 310,000 compounds, 0.49% hits; Fluo4 calcium fluorescence; active compounds read high; B-score at 10 µM;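 active = B-score above 5 SD of library B-scores, and initial fluorescence ratio not above library mean plus 5 SD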;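 note: positive B-score marks a calcium rise read as TRPC4 activation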
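System: HEK293 cells stably co-expressing mouse TRPC4beta and mu-opioid receptor; Schedule: Fluo4 dye loading 45 min at room temperature, 110 s recording; Detection: Fluo4 fluorescence, kinetic; Evaluation: B-scored integrated calcium fluorescence ratio; Controls: buffer (low) and maximal DAMGO (high).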
TRPC6 inhibitor: mouse TRPC6 channel inhibitors, primary screen, cell-based, HEK293, membrane potential dye. ACh-evoked depolarization; active compounds read low. B-score at 10 µM. Short transient receptor potential channel 6 (Mus musculus), Q61143. 310,000 compounds, 1.1% hits;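 active = B-score under library mean minus 3 SD, initial fluorescence not abnormally high, positive integrated signal ratio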;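 note: B-score derived from integrated fluorescence ratio over the kinetic read; more negative B-score means stronger inhibition of depolarization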
TRPC4 sel inh 2: mouse TRPC4 off-target activity of TRPC6 inhibitors, second screen | shares compounds with TRPC6 inhibitor | HEK293 TRPC4/MOR, membrane potential dye fluorescence; channel activated by saturating DAMGO dose | inhibition, % at 10 µM | 920 compounds, 42% hits;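 active = compounds whose fluorescence signal differed from control wells by over 3 SD, either direction, in both duplicate plates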
TRPC4 spec: mouse TRPC4 modulation by TRPC6 hits, confirmation, selectivity assay for TRPC6 inhibitor project, cell-based, HEK293 TRPC4/mu-opioid, membrane potential dye. shares compounds with TRPC6 inhibitor. membrane potential fluorescence. activity change, negative = inhibition, % at 10 µM. 920 compounds, 61% hits. AID 2777, 2010;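 active = rise or fall in signal beyond 3 SD of buffer-only wells in both replicate plates, either sign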;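 note: integrated kinetic ratio of fluorescence range over baseline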
HEK293 MPD ctr 2-1: nonspecific membrane potential effects, parental HEK293, confirmation, counter-screen for TRPC6 inhibitor project, cell-based, second counter screen; signal change vs control, % at 10 µM; shares compounds with TRPC6 inhibitor; parental HEK293 membrane potential dye fluorescence; maximal acetylcholine challenge after compound addition; 920 compounds, 31% hits;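 active = membrane potential signal moving either way by over 3 SD of the maximum-effect control, in both duplicate plates, meaning non-specific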
HEK293 MPD ctr-1: membrane potential modulation in parental HEK293, confirmation, counter-screen for TRPC6 inhibitor project, cell-based; parental HEK293 membrane potential dye fluorescence; membrane potential signal change, % at 10 µM; 920 compounds, 60% hits; shares compounds with TRPC6 inhibitor;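 active = membrane potential signal shifting up or down by more than 3 SD of buffer-only wells, on both duplicate plates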
HEK293 MPD ctr-2: parental HEK293 membrane potential modulation, confirmation, counter-screen for TRPC6 modulator project, cell-based; membrane potential dye fluorescence; membrane potential signal change, % at 10 µM; shares compounds with TRPC6 inhibitor; 2,400 compounds, 51% hits;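 active = membrane potential signal moves up or down beyond 5 SD from buffer-only wells, on both duplicate plates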
HEK293 MPD ctr 2-2: second check of TRPC6 modulator effects in parental HEK293 cells | membrane potential dye fluorescence; after compound, maximal acetylcholine stimulation | 2,400 compounds, 14% hits | shares compounds with TRPC6 inhibitor | inhibition, % at 10 µM;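 active = membrane potential signal drops by more than 5 SD from the mean control signal, in both duplicate plates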;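 note: plate controls were acetylcholine ECmax control wells for no effect and buffer only wells for full effect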
TRPC4/MOR mod: TRPC4 modulation by TRPC6 hit compounds, confirmation, selectivity assay for TRPC6 modulator project, cell-based, HEK293 TRPC4/mu-opioid, membrane potential dye, mouse | shares compounds with TRPC6 inhibitor | membrane potential fluorescence | percent change from control (negative = decrease, positive = increase), % at 10 µM | 2,400 compounds, 69% hits;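 active = membrane potential signal moved up or down beyond 5 SD of buffer control wells, in both duplicate plates, actives on both sides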;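 note: plate controls were assay buffer wells for no effect and DAMGO maximal-effect wells for full effect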
TRPC4/MOR inh 2: mouse TRPC4 off-target activity of TRPC6 modulators, second screen; shares compounds with TRPC6 inhibitor; HEK293 TRPC4/mu-opioid, membrane potential dye fluorescence; stimulated with maximal-effect DAMGO; inhibition, % at 10 µM; 2,400 compounds, 55% hits;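 active = drop in membrane potential signal beyond 5 SD of the control wells in both duplicate plates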;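 note: TRPC4 counter screen for TRPC6 hits run under conditions tuned for TRPC6 not TRPC4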
TRPC6 inh conf: mouse TRPC6 channel inhibitors, confirmation, HEK293 cells, membrane potential dye, duplicate; shares compounds with TRPC6 inhibitor; ACh-evoked depolarization; inhibition, % at 10 µM; 3,300 compounds, 43% hits;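 active = fluorescence ratio falls more than 5 SD below the full-stimulation control mean, in both duplicate runs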;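 note: integrated fluorescence ratio of peak minus minimum over baseline after agonist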
TRPC6 act confirm: mouse TRPC6 channel activators, confirmation, HEK293 cells, membrane potential dye, duplicate; shares compounds with TRPC6 inhibitor; HEK293-TRPC6 membrane potential dye fluorescence, FDSS; activation, % at 10 µM; 2,800 compounds, 11% hits; AID 488961, 2010;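 active = ratio signal rise beyond 5 SD above unstimulated control wells' mean, seen in both duplicate runs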;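 note: plate controls were buffer EC0 wells for no effect and acetylcholine ECmax response for full effect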
An asterisk follows results filed as active; i = inactive; x = no result shown.

SMILES	TRPC4 PAM	TRPC4 inh	TRPC6 activator	Kir21 inh	TRPC4 agonist	TRPC6 inhibitor	HEK293 MPD ctr-2	HEK293 MPD ctr 2-2	TRPC4/MOR mod	TRPC4/MOR inh 2	TRPC6 inh conf	TRPC6 act confirm	others
FC(F)(F)c1ccc2c(c1)n(Cc1ccccc1)c1[n+]2CCCCC1	i	i	i	1.5	i	-5.1*	i	i	i	i	i	i
COc1cccc(OC)c1OCCCc1c(C)n[nH]c1C	i	i	i	0.02	i	i	x	x	x	x	x	x
OCCNc1ncnc2c1c(-c1ccccc1)c(-c1ccccc1)n2Cc1ccco1	i	i	i	0.61	i	i	x	x	x	x	x	x
COC(=O)c1sccc1NC(=O)c1ccc(OC)cc1	i	i	i	-3.2	i	i	x	x	x	x	x	x
CN(C)CCCN(C(=O)c1cc2ccccc2oc1=O)c1nc2c(F)cccc2s1	i	i	i	-0.69	i	-6.5*	i	i	-22%*	88%*	70%*	i
O=C(NCCCN1CCOCC1)c1ccc2c(c1)N(Cc1cccc(Cl)c1)C(=O)CS2	i	i	i	-1.6	i	-5*	664%*	160%*	133%*	41%*	93%*	x
COc1ccc(OC)c(S(=O)(=O)n2cnc3ccccc32)c1	i	i	i	0.32	i	i	x	x	x	x	x	x
CCN1CC(C)C(O)(c2ccccc2)CC1C (centres undefined)	i	i	i	-1.2	i	-7.2*	x	x	x	x	i	i	TRPC4 sel inh 2=i;TRPC4 spec=i;HEK293 MPD ctr 2-1=i;HEK293 MPD ctr-1=i
N#CCCN(Cc1ccncc1)C(=S)NC1CC2C=CC1C2 (centres undefined)	i	i	i	-0.73	i	i	x	x	x	x	x	x
O=C(COC(=O)c1cnccn1)NCCc1ccccc1	i	i	i	-1.4	i	i	x	x	x	x	x	x
CCOC(=O)c1[nH]c(C)c(C(=O)Nc2ccc(F)cc2)c1C	i	i	i	-0.87	i	i	x	x	x	x	x	x
COc1cc(/C=C/c2ccc(O)cc2)cc(OC)c1	i	i	i	0.86	i	i	x	x	x	x	x	x
COc1cc(NC(=O)CC2NCCNC2=O)cc(OC)c1 (centres undefined)	i	i	i	0.35	i	-6.1*	i	i	i	i	i	i
O=C(CCCCn1c(=O)[nH]c2ccsc2c1=O)NCC1CCCO1 (centres undefined)	i	i	i	-0.15	i	i	x	x	x	x	x	x
Cc1ccc(S(=O)(=O)N2CCN(C(=O)c3ccccc3)CC2)cc1	i	i	15*	-0.05	i	-12*	i	i	i	i	66%*	98%*
CN(C)C(=O)CSc1nc2ccccc2n1CC(=O)N1CCN(c2ccccc2)CC1	i	i	i	-0.64	i	i	x	x	x	x	x	x
CCCCCCCCCC(=O)N[C@H](CN1CCOCC1)[C@H](O)c1ccccc1	i	i	i	-1.6	i	i	x	x	x	x	x	x
COC(=O)c1ccc(NC2(C#N)C(=O)Nc3ccccc32)cc1 (centres undefined)	i	i	i	-1.1	i	-8.5*	x	x	x	x	88%*	x	TRPC4 sel inh 2=i;TRPC4 spec=i;HEK293 MPD ctr 2-1=i;HEK293 MPD ctr-1=i
CCN1CCN(C(=O)c2ccc(C)c(S(=O)(=O)Nc3cccc(C)c3)c2)CC1	i	i	i	-0.8	i	-5.8*	i	i	i	i	i	i
CCN(CC)CCCNc1cc(C)nc2cc(-c3cccs3)nn12	i	i	i	1.6	i	-7.5*	-416%*	i	-62%*	52%*	44%*	i
CN1CCCN(C(=O)c2cccc(Cl)c2)CC1	i	i	i	1.7	i	i	x	x	x	x	x	x
Cc1cccc(NC(=O)CN(C)S(=O)(=O)c2cccc3nsnc23)c1C	i	i	i	0.08	i	-5.5*	i	i	16%*	28%*	i	i

Assay outcomes as filed in PubChem.
